Results published in ChEMBL document CHEMBL2057101, “Fluorocyclines. 2. Optimization of the C-9 side-chain for antibacterial activity and oral efficacy” (J Med Chem, 2012).
In brackets after ≈: the same amount, converted by molar mass.

Key:
Type in all cases: functional
Streptococcus pneumoniae [1] = assay: Antibacterial activity against tetracycline-resistant Streptococcus pneumoniae isolate 160 expressing tetM gene
Staphylococcus aureus [2] = assay: Antibacterial activity against tetracycline-resistant Staphylococcus aureus isolate SA161 expressing TetM gene
Summary of the method: (§1)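 Broth microdilution MIC following CLSI methods in cation-adjusted Mueller Hinton broth, prepared fresh and held at 4 °C before testing. Defibrinated horse blood added to the medium where appropriate. Runs accepted when quality control ranges for comparator antibiotics and ATCC QC strains were met.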

Streptococcus pneumoniae [3] = assay: Antibacterial activity against Streptococcus pneumoniae ATCC 49619 isolate 106
Summary of the method: (§2)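 MIC by broth microdilution in liquid medium per CLSI, in cation-adjusted Mueller Hinton broth made fresh and held at 4 °C before testing. Horse blood (defibrinated) added to the medium where appropriate. Runs were accepted only when the comparator antibiotics and ATCC QC strains fell within their recommended ranges.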

Escherichia coli [4] = assay: Antibacterial activity against Escherichia coli ATCC 25922 isolate 107; summary of the method: as §2
Klebsiella pneumoniae = assay: Antibacterial activity against Klebsiella pneumoniae ATCC 13883; summary of the method: as §2
Escherichia coli [5] = assay: Antibacterial activity against Escherichia coli isolate EC155 expressing tetA gene; summary of the method: as §2
Staphylococcus aureus [6] = assay: Antibacterial activity against tetracycline-susceptible Staphylococcus aureus ATCC 13709 Smith isolate SA100; summary of the method: as §1
Staphylococcus aureus [7] = assay: Antibacterial activity against tetracycline-resistant Staphylococcus aureus isolate SA158 expressing TetK gene

Row | Compound | MIC (Streptococcus pneumoniae [1]) [µg/mL] | MIC (Staphylococcus aureus [2]) [µg/mL] | MIC (Streptococcus pneumoniae [3]) [µg/mL] | MIC (Escherichia coli [4]) [µg/mL] | MIC (Klebsiella pneumoniae) [µg/mL] | MIC (Escherichia coli [5]) [µg/mL] | MIC (Staphylococcus aureus [6]) [µg/mL] | MIC (Staphylococcus aureus [7]) [µg/mL]
1 | CN(C)[C@@H]1C(O)=C(C(N)=O)C(=O)[C@@]2(O)C(O)=C3C(=O)c4c(O)c(NC(=O)[C@@H]5CCCCN5)cc(F)c4C[C@H]3C[C@@H]12 | 0.063 (≈ 0.113 µM) | 1 (≈ 1.79 µM) | 0.031 (≈ 0.0555 µM) | 0.5 (≈ 0.895 µM) | 2 (≈ 3.58 µM) | 8 (≈ 14.3 µM) | 0.5 (≈ 0.895 µM) | 0.25 (≈ 0.448 µM)
2 | CN(C)[C@@H]1C(O)=C(C(N)=O)C(=O)[C@@]2(O)C(O)=C3C(=O)c4c(O)c(NC(=O)c5cccs5)cc(F)c4C[C@H]3C[C@@H]12 | 16 (≈ 28.7 µM) | 0.25 (≈ 0.448 µM) | 16 (≈ 28.7 µM) | > 32 | > 32 | > 32 | 0.13 (≈ 0.233 µM) | 0.5 (≈ 0.897 µM)
3 | CN(C)[C@@H]1C(O)=C(C(N)=O)C(=O)[C@@]2(O)C(O)=C3C(=O)c4c(O)c(NC(=O)[C@H]5CCCCN5)cc(F)c4C[C@H]3C[C@@H]12 | 0.5 (≈ 0.895 µM) | 2 (≈ 3.58 µM) | 0.5 (≈ 0.895 µM) | 4 (≈ 7.16 µM) | 16 (≈ 28.6 µM) | > 32 | 2 (≈ 3.58 µM) | 2 (≈ 3.58 µM)
4 | CN(C)[C@@H]1C(O)=C(C(N)=O)C(=O)[C@@]2(O)C(O)=C3C(=O)c4c(O)c(NC(=O)[C@@H]5C[C@@H](F)CN5C)cc(F)c4C[C@H]3C[C@@H]12 | 0.063 (≈ 0.109 µM) | 2 (≈ 3.47 µM) | 0.063 (≈ 0.109 µM) | 4 (≈ 6.94 µM) | 8 (≈ 13.9 µM) | > 32 | 0.5 (≈ 0.867 µM) | 1 (≈ 1.73 µM)
5 | CN(C)[C@@H]1C(O)=C(C(N)=O)C(=O)[C@@]2(O)C(O)=C3C(=O)c4c(O)c(NC(=O)[C@H]5CCCN5)cc(F)c4C[C@H]3C[C@@H]12 | 0.5 (≈ 0.918 µM) | 2 (≈ 3.67 µM) | 0.13 (≈ 0.239 µM) | 4 (≈ 7.35 µM) | 8 (≈ 14.7 µM) | 32 (≈ 58.8 µM) | 2 (≈ 3.67 µM) | 4 (≈ 7.35 µM)
6 | CC(C)N1CCC[C@H]1C(=O)Nc1cc(F)c2c(c1O)C(=O)C1=C(O)[C@]3(O)C(=O)C(C(N)=O)=C(O)[C@@H](N(C)C)[C@@H]3C[C@@H]1C2 | ≤ 0.016 | 1 (≈ 1.7 µM) | ≤ 0.016 | 2 (≈ 3.41 µM) |  | 8 (≈ 13.6 µM) | 0.5 (≈ 0.852 µM) | 0.25 (≈ 0.426 µM)
7 | CN(C)[C@@H]1C(O)=C(C(N)=O)C(=O)[C@@]2(O)C(O)=C3C(=O)c4c(O)c(NC(=O)[C@@H]5CC(F)(F)CN5C)cc(F)c4C[C@H]3C[C@@H]12 | 0.5 (≈ 0.841 µM) | 1 (≈ 1.68 µM) | 0.5 (≈ 0.841 µM) | > 32 | > 32 | > 32 | 1 (≈ 1.68 µM) | 1 (≈ 1.68 µM)
8 | CN(C)[C@@H]1C(O)=C(C(N)=O)C(=O)[C@@]2(O)C(O)=C3C(=O)c4c(O)c(NS(=O)(=O)c5ccccc5)cc(F)c4C[C@H]3C[C@@H]12 | 0.25 (≈ 0.425 µM) | 1 (≈ 1.7 µM) | 0.25 (≈ 0.425 µM) | 32 (≈ 54.5 µM) | > 32 | > 32 | 0.5 (≈ 0.851 µM) | 0.5 (≈ 0.851 µM)
9 | CN(C)[C@@H]1C(O)=C(C(N)=O)C(=O)[C@@]2(O)C(O)=C3C(=O)c4c(O)c(NC(=O)[C@@H]5CCN5)cc(F)c4C[C@H]3C[C@@H]12 | 0.031 (≈ 0.0584 µM) | 0.13 (≈ 0.245 µM) | 0.16 (≈ 0.302 µM) | 0.25 (≈ 0.471 µM) | 1 (≈ 1.88 µM) | 16 (≈ 30.2 µM) | 0.25 (≈ 0.471 µM) | 0.5 (≈ 0.942 µM)
10 | CN(C)c1ccc(C(=O)Nc2cc(F)c3c(c2O)C(=O)C2=C(O)[C@]4(O)C(=O)C(C(N)=O)=C(O)[C@@H](N(C)C)[C@@H]4C[C@@H]2C3)cc1 | 8 (≈ 13.5 µM) | 0.063 (≈ 0.106 µM) | 2 (≈ 3.36 µM) | > 32 | > 32 | > 32 | 0.063 (≈ 0.106 µM) | 0.063 (≈ 0.106 µM)
11 | CN(C)[C@@H]1C(O)=C(C(N)=O)C(=O)[C@@]2(O)C(O)=C3C(=O)c4c(O)c(NC(=O)c5ccccc5)cc(F)c4C[C@H]3C[C@@H]12 | 16 (≈ 29 µM) | 0.25 (≈ 0.453 µM) | 16 (≈ 29 µM) | > 32 | > 32 | > 32 | 0.25 (≈ 0.453 µM) | 0.5 (≈ 0.907 µM)
12 | CN(C)[C@@H]1C(O)=C(C(N)=O)C(=O)[C@@]2(O)C(O)=C3C(=O)c4c(O)c(NC(=O)c5cccc(C(F)(F)F)c5)cc(F)c4C[C@H]3C[C@@H]12 | > 32 | 0.5 (≈ 0.807 µM) | > 32 | > 32 | > 32 | > 32 | 0.25 (≈ 0.404 µM) | 0.13 (≈ 0.21 µM)
13 | CN(C)[C@@H]1C(O)=C(C(N)=O)C(=O)[C@@]2(O)C(O)=C3C(=O)c4c(O)c(NS(=O)(=O)c5cccs5)cc(F)c4C[C@H]3C[C@@H]12 | 1 (≈ 1.68 µM) | 1 (≈ 1.68 µM) | 0.25 (≈ 0.421 µM) | > 32 | > 32 | > 32 | 0.5 (≈ 0.842 µM) | 0.5 (≈ 0.842 µM)
14 | CN(C)[C@@H]1C(O)=C(C(N)=O)C(=O)[C@@]2(O)C(O)=C3C(=O)c4c(O)c(NC(=O)[C@H]5CCCN5C)cc(F)c4C[C@H]3C[C@@H]12 | 0.25 (≈ 0.448 µM) | 2 (≈ 3.58 µM) | 0.25 (≈ 0.448 µM) | 2 (≈ 3.58 µM) | 4 (≈ 7.16 µM) | 16 (≈ 28.6 µM) | 2 (≈ 3.58 µM) | 2 (≈ 3.58 µM)
15 | CN(C)[C@@H]1C(O)=C(C(N)=O)C(=O)[C@@]2(O)C(O)=C3C(=O)c4c(O)c(NC(=O)[C@@H]5CCCCN5C)cc(F)c4C[C@H]3C[C@@H]12 | 0.25 (≈ 0.437 µM) | 8 (≈ 14 µM) | 0.13 (≈ 0.227 µM) | 0.5 (≈ 0.873 µM) | 2 (≈ 3.49 µM) | > 32 | 2 (≈ 3.49 µM) | 1 (≈ 1.75 µM)
16 | CN(C)[C@@H]1C(O)=C(C(N)=O)C(=O)[C@@]2(O)C(O)=C3C(=O)c4c(O)c(NC(=O)CNC(C)(C)C)cc(F)c4C[C@H]3C[C@@H]12 | 0.016 (≈ 0.0285 µM) | 0.25 (≈ 0.446 µM) | 0.016 (≈ 0.0285 µM) | 0.25 (≈ 0.446 µM) | 1 (≈ 1.78 µM) | 2 (≈ 3.57 µM) | 0.25 (≈ 0.446 µM) | 0.063 (≈ 0.112 µM)
17 | CN(C)[C@@H]1C(O)=C(C(N)=O)C(=O)[C@@]2(O)C(O)=C3C(=O)c4c(O)c(NC(=O)c5ccn(C)n5)cc(F)c4C[C@H]3C[C@@H]12 | 2 (≈ 3.6 µM) | 0.5 (≈ 0.9 µM) | 1 (≈ 1.8 µM) | > 32 | > 32 | > 32 | 0.5 (≈ 0.9 µM) | 1 (≈ 1.8 µM)
18 | CN(C)[C@@H]1C(O)=C(C(N)=O)C(=O)[C@@]2(O)C(O)=C3C(=O)c4c(O)c(NC(=O)CN5CCCC5)cc(F)c4C[C@H]3C[C@@H]12 [ERAVACYCLINE] | 0.016 (≈ 0.0286 µM) | 0.016 (≈ 0.0286 µM) | 0.016 (≈ 0.0286 µM) | 0.016 (≈ 0.0286 µM) | 0.125 (≈ 0.224 µM) | 1 (≈ 1.79 µM) | 0.016 (≈ 0.0286 µM) | 0.016 (≈ 0.0286 µM)
19 | CN(C)[C@@H]1C(O)=C(C(N)=O)C(=O)[C@@]2(O)C(O)=C3C(=O)c4c(O)c(NCC(C)(C)C)cc(F)c4C[C@H]3C[C@@H]12 | 16 (≈ 30.9 µM) | 2 (≈ 3.86 µM) | 4 (≈ 7.73 µM) | > 32 | > 32 | > 32 | 0.25 (≈ 0.483 µM) | 0.25 (≈ 0.483 µM)
20 | CN(C)[C@@H]1C(O)=C(C(N)=O)C(=O)[C@@]2(O)C(O)=C3C(=O)c4c(O)c(CNCC(C)(C)C)cc(F)c4C[C@H]3C[C@@H]12 | 0.25 (≈ 0.47 µM) | 4 (≈ 7.52 µM) | 0.25 (≈ 0.47 µM) | 4 (≈ 7.52 µM) | 8 (≈ 15 µM) | 16 (≈ 30.1 µM) | 2 (≈ 3.76 µM) | 2 (≈ 3.76 µM)
